Among the data in ChEMBL document CHEMBL1124769, “Retinobenzoic acids. 5. Retinoidal activities of compounds having a trimethylsilyl or trimethylgermyl group(s) in human promyelocytic leukemia cells HL-60” (1990) are EC50, Relative activity and ED50 values, retold here.

The subject of test [1] is HL-60. Briefly: Ability to induce differentiation of human promyelocytic leukemia cell line HL-60 to mature granulocytes. Conditions: for EC50: read-out: ED50 (the source's name). The class given is functional. The gist of the method:
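HL-60 cells in RPMI1640 with 5% FCS, penicillin G and streptomycin, at 37 °C in 5% CO2. Seeded at ~8 × 10^4 cells/mL and exposed 4 days to compound from a 0.2 mM ethanol stock (final ethanol <0.5%, ethanol-only controls). Read by Wright-Giemsa differential counts and NBT reduction (0.2% NBT plus TPA, 20 min, 37 °C), ≥200 cells each. ED50 from NBT data (van der Waerden method).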

The subject of test [2] is HL-60. As to the kind of experiment: Relative activity against human promyelocytic leukemia HL-60 cells. It counts as functional. The gist of the method: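 Relative activity was computed as ED50 of retinoic acid ÷ ED50 of test compound × 100. Both ED50s came from concurrent 4-day HL-60 NBT-reduction differentiation assays spanning 5 orders of magnitude in concentration, each run at least twice. Values are representative ones or means.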

In the case of `C[Si](C)(C)c1cccc(/C=C/c2ccc(C(=O)O)cc2)c1`, the EC50 in test [1] stood at 1 nM. Besides, the Relative activity in test [2] was 85.

For `C[Si](C)(C)c1cc(C(=O)/C=C/c2ccc(C(=O)O)cc2)cc([Si](C)(C)C)c1`, the EC50 in test [1] is 0.14 nM. In test [2], this compound displayed a Relative activity of 860.

For “4-[3-(2,5-Bis-trimethylgermanyl-phenyl)-3-oxo-propenyl]-benzoic acid (Ch55G)”, the ED50 in test [1] is 0.21 nM. The Relative activity in test [2] worked out at 1000.

For `CCc1ccc(C(=O)/C=C/c2ccc(C(=O)O)cc2)cc1CC`, the EC50 in test [1] is 170 nM.

In the case of `CC(C)(C)c1cccc(C(=O)/C=C/c2ccc(C(=O)O)cc2)c1`, in test [1], the EC50 was found to be 160 nM. This compound came in with a Relative activity in test [2] of 0.81.

Take `C[Si](C)(C)c1cccc(NC(=O)c2ccc(C(=O)O)cc2)c1`: the EC50 in test [1] was determined as 85 nM. For the same compound, in test [2], the Relative activity is 2.4.

In the case of `CC(C)(C)c1cc(NC(=O)c2ccc(C(=O)O)cc2)cc(C(C)(C)C)c1`, the EC50 in test [1] is 36 nM. This compound returned a Relative activity in test [2] of 15.

In test [2], `CC(C)(C)c1cc(C(=O)/C=C/c2ccc(C(=O)O)cc2)cc(C(C)(C)C)c1` returned a Relative activity of 640.

`CC1(C)CCC(C)(C)c2cc(NC(=O)c3ccc(C(=O)O)cc3)ccc21` [TAMIBAROTENE]: the EC50 in test [1] was determined as 0.79 nM.

Turning to “4-[3-Oxo-3-(3-trimethylgermanyl-phenyl)-propenyl]-benzoic acid (Ch60G)”, in test [1], the ED50 stood at 40 nM. The Relative activity in test [2] came to 4.5.

In the case of `C[Si](C)(C)c1cc(C(=O)Nc2ccc(C(=O)O)cc2)cc([Si](C)(C)C)c1` [AMSILAROTENE], in test [1], the EC50 was 9.2 nM. Besides, the Relative activity in test [2] turned out to be 52.7.

As to `C[Si](C)(C)c1cc(NC(=O)c2ccc(C(=O)O)cc2)cc([Si](C)(C)C)c1`, the EC50 in test [1] turned out to be 30 nM. The compound also had a Relative activity in test [2] of 13.

For the compound `CC1=C(/C=C/C(C)=C/C=C/C(C)=C/C(=O)O)C(C)(C)CCC1` [TRETINOIN], the EC50 in test [1] came to 2.4 nM. In test [2], this compound gave a Relative activity of 100.

Regarding `CC(C)c1cccc(NC(=O)c2ccc(C(=O)O)cc2)c1`, the EC50 in test [1] is 680 nM.

Regarding `CC(C)(C)c1cccc(/C=C/c2ccc(C(=O)O)cc2)c1`, the Relative activity in test [2] is given as 13.

“N-(3,5-Bis-trimethylgermanyl-phenyl)-terephthalamic acid (Am55G)” came in with an ED50 in test [1] of 42 nM. The Relative activity in test [2] amounted to 15.

On to `CC(C)(C)c1cccc(NC(=O)c2ccc(C(=O)O)cc2)c1`, for which, in test [1], the EC50 was 700 nM. The Relative activity in test [2] is 0.32.

As to `C[Si](C)(C)c1cccc(C(=O)/C=C/c2ccc(C(=O)O)cc2)c1`, the EC50 in test [1] turned out to be 44 nM. Further, the Relative activity in test [2] is 1.8.

`CC(C)(C)c1ccc(C(=O)/C=C/c2ccc(C(=O)O)cc2)cc1` had a Relative activity in test [2] of 3.9.

Take `CC(C)(C)c1cc(C(=O)Nc2ccc(C(=O)O)cc2)cc(C(C)(C)C)c1`: the EC50 in test [1] is 48 nM. In addition, the Relative activity in test [2] came out at 5.6.
